Results taken from ChEMBL document CHEMBL3580660, “Synthesis and Biological Evaluation of Novel Olean-28,13β-lactams as Potential Antiprostate Cancer Agents” (J Med Chem, 2015).
pIC50: −log10 of the molar value. The source made the active and inactive calls. The rule behind the calls is not given here.

Legend:
[1] = Antiproliferative activity against human BxPC3 cells after 72 hrs by CCK8 assay; format: functional, cell-based; settings: BXPC-3, 72 h
Summary of the method: (§1)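 CCK-8 assay: DU-145, H460, Bxpc-3, BEL-7404 and nontumor WPMY-1 cells seeded at 5 × 10^3 cells/well in 10% FCS DMEM overnight, then exposed in triplicate to 0.041−10 μM for 72 h. CCK-8 added for final 30 min, absorbance 450 nm; inhibition relative to medium-only controls after background subtraction; IC50 as concentration giving 50% inhibition.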

[2] = system: Mus musculus; experiment: Acute toxicity in ICR mouse assessed as mortality at 640 mg/kg, oral gavage after 4 hrs; format: organism-based; settings: in vivo
Summary of the method: (§2)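 ICR mice of both sexes, 7 weeks old, held under SPF conditions. Each got one gavage dose (800, 640, 512, 409.6 or 327.8 mg/kg) or vehicle, n = 8 per group. Deaths were recorded at 1 h, 4 h, 3 d and 4–14 d. Behaviour, water and food intake, body weight and activity were followed to day 14. LD50 given with 95% confidence limits.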

[3] = molecular target: T1, Cytochrome P450 1A2 (Homo sapiens, UniProt P05177); experiment: Inhibition of CYP1A2 in human liver microsomes after 1 hr by LC-MS/MS analysis
T1 sequence (P05177 whole entry): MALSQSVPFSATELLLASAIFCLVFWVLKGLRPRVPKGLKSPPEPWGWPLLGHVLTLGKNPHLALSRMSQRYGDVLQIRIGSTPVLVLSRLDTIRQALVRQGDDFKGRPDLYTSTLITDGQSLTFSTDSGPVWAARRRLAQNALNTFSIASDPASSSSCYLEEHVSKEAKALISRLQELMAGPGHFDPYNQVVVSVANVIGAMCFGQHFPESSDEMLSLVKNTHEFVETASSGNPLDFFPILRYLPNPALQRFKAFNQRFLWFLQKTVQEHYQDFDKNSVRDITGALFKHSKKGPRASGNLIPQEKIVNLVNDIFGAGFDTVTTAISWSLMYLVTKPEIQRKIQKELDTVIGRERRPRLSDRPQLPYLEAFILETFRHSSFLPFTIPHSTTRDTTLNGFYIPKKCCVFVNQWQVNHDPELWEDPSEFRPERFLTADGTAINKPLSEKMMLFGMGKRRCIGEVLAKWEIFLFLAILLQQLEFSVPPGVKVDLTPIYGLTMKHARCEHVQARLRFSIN

[4] = system: Mus musculus; experiment: Acute toxicity in ICR mouse assessed as mortality at 640 mg/kg, oral gavage after 1 hr; format: organism-based; settings: in vivo; summary of the method: as §2
[5] = Acute toxicity in ICR mouse assessed as survival at 640 mg/kg, oral gavage on day 14; format: organism-based; settings: in vivo; summary of the method: as §2
[6] = system: Mus musculus; experiment: Acute toxicity in ICR mouse assessed as total mortality at 800 mg/kg, oral gavage up to 14 days; format: organism-based; settings: in vivo, 336 h; summary of the method: as §2
[7] = molecular target: Serine/threonine-protein kinase mTOR (Homo sapiens) (UniProt P42345); experiment: Effect on mTOR protein expression in human DU145 cells at 0.08 to 0.32 uM after 24 hrs by Western blot analysis; format: functional, cell-based; settings: DU-145
Summary of the method: (§3)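 DU-145 cells (5 × 10^5/well) in 10% FCS Ham's F-12K overnight, treated in duplicate with compound or vehicle 24 h; lysed (Tris pH 8, EGTA, NaCl, NP-40, Triton X-100), protein by BCA. Blots blocked in 5% milk, probed for AKT, p-AKT Ser473, mTOR, p-mTOR Ser2448, Bax, Bcl-2, β-actin; ECL detection, densitometry relative to control; three separate experiments.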

[8] = system: Mus musculus; experiment: Acute toxicity in ICR mouse assessed as mortality at 640 mg/kg, oral gavage after 4 to 14 days; format: organism-based; settings: in vivo; summary of the method: as §2
[9] = system: Mus musculus; experiment: Acute toxicity in ICR mouse assessed as mortality at 409.6 mg/kg, oral gavage after 4 to 14 days; format: organism-based; settings: in vivo; summary of the method: as §2
[10] = Antiproliferative activity against human Bel7404 cells after 72 hrs by CCK8 assay; format: functional, cell-based; settings: BEL-7404, 72 h; summary of the method: as §1
[11] = system: Mus musculus; experiment: Toxicity in human DU145 cells xenografted in BALB/c mouse assessed as change in body weight at 8.5 mg/kg, oral gavage for 21 days relative to vehicle treated control; format: organism-based, DU-145; settings: in vivo, 504 h
Summary of the method: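 Male BALB/c nude mice (6−8 weeks, 18−22 g) implanted subcutaneously on right axillary flank with 2 × 10^6 DU-145 cells in 0.1 mL saline. At 100 ± 30 mm3 tumors, randomized (n = 5/group) to daily gavage for 21 days; vehicle DMSO/Cremphor EL/PBS 1:1:8. Tumor volume every 3 days; tumors excised and weighed at end; TGI from mean tumor weights vs vehicle; body weight tracked.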

[12] = system: DU-145; experiment: Induction of cell cycle arrest in human DU145 cells assessed as cells accumulation at G0/G1 phase at 0.16 uM after 24 hrs by propidium iodide staining-based flow cytometry (reference value: 54%); format: functional
[13] = molecular target: Cytochrome P450 3A4 (Homo sapiens, UniProt P08684); experiment: Inhibition of CYP3A4 in human liver microsomes using midazolam as substrate after 1 hr by LC-MS/MS analysis
Cytochrome P450 3A4, sequence (P08684 whole entry): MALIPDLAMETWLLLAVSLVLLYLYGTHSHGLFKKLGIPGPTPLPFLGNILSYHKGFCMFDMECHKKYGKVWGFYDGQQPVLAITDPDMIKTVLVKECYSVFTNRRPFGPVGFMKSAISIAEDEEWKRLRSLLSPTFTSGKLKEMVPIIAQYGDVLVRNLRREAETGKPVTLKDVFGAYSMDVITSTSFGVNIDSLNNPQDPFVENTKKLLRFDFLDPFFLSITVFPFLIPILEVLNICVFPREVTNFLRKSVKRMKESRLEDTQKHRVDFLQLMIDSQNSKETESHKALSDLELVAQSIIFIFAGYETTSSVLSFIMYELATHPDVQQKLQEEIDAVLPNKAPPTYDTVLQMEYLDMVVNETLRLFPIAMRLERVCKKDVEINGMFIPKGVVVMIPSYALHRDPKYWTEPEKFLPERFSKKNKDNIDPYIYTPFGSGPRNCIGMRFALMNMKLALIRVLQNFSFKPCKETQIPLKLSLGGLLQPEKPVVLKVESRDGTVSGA

[14] = Antiproliferative activity against human H460 cells after 72 hrs by CCK8 assay; format: functional, cell-based; settings: NCI-H460, 72 h; summary of the method: as §1
[15] = Stability in rat plasma assessed as compound remaining after 1 hr by LC-MS/MS analysis; format: ADME, cell-free; settings: read-out: Stability
Summary of the method: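 Compound at 50 ng/mL incubated in pooled heparinized rat plasma, 37 °C, 60 min. Proteins precipitated with 5 volumes cold acetonitrile containing internal standard; remaining compound measured by LC−MS/MS and expressed as percent remaining; mean ± SD.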

[16] = molecular target: Serine/threonine-protein kinase mTOR (Homo sapiens) (UniProt P42345); experiment: Reduction in phosphorylated mTOR protein expression in human DU145 cells at 0.08 to 0.32 uM after 24 hrs by Western blot analysis; format: functional, cell-based; settings: DU-145; summary of the method: as §3
[17] = system: Mus musculus; experiment: Acute toxicity in ICR mouse assessed as mortality at 512 mg/kg, oral gavage after 1 hr; format: organism-based; settings: in vivo; summary of the method: as §2
[18] = system: DU-145; experiment: Induction of cell cycle arrest in human DU145 cells assessed as cells accumulation at S phase at 0.16 uM after 24 hrs by propidium iodide staining-based flow cytometry (reference value: 24%); format: functional
[19] = system: Mus musculus; experiment: Acute toxicity in ICR mouse assessed as mortality at 327.8 mg/kg, oral gavage after 1 hr; format: organism-based; settings: in vivo; summary of the method: as §2
[20] = system: DU-145; experiment: Antiproliferative activity against human DU145 cells at 2 uM after 72 hrs by CCK8 assay; format: functional; settings: DU-145, 72 h
Summary of the method: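 DU-145 screening at single concentration 2 μM for 72 h, proliferation by CCK-8 (cells 5 × 10^3/well in 10% FCS DMEM). Percent inhibition vs untreated, background-corrected; mean ± SD from three independent experiments.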

[21] = system: Mus musculus; experiment: Acute toxicity in ICR mouse assessed as mortality at 327.8 mg/kg, oral gavage after 4 hrs; format: organism-based; settings: in vivo; summary of the method: as §2
[22] = system: Mus musculus; experiment: Acute toxicity in ICR mouse assessed as mortality at 327.8 mg/kg, oral gavage after 4 to 14 days; format: organism-based; settings: in vivo; summary of the method: as §2

CC1(C)CC[C@]23CC[C@@]4(C)[C@]5(C)CC[C@H]6C(C)(C)C(=O)C(C#N)=C[C@]6(C)C5=CC(=O)[C@@]4([C@@H]2C1)N(C1CCCCC1)C3=O
pIC50 [1]: 6.48 | Activity [2]: Non-toxic | pIC50 [3]: < 4.00 | Activity [4]: Non-toxic | survival at 14 day [5]: 25% | Activity [6]: Toxic | Activity [7]: inactive | Activity [8]: Non-toxic | Activity [9]: Non-toxic | pIC50 [10]: 6.34 | Activity [11]: Non-toxic | Activity [12]: 68% | pIC50 [13]: 6.03 | pIC50 [14]: 6.42 | remaining at 1 h [15]: 46% | inhibition [16]: Active | Activity [17]: Non-toxic | Activity [18]: 10% | Activity [19]: Non-toxic | inhibition at 2 µM [20]: 75% | Activity [21]: Non-toxic | Activity [22]: Non-toxic
